# Assay outcomes deposited in PubChem BioAssay by several laboratories.
# Redox H2O2 prof: compounds producing H2O2 with reducing agent – biochemical, NIH compound library profiling, artefact control for MLSCN library redox annotation, primary screen; DTT-dependent redox cycling H2O2, phenol red/HRP absorbance; 100% = 100 µM peroxide control, 0% = buffer; activation, % at 10 µM; actives 0.03% (n = 200,000); AID 878;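 active means activation of at least 50% relative to the plate's high and low controls in the primary single-dose screen; inactive means activation below 50%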;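 further: compound incubated with DTT at 0.8 mM final as the reducing agent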
# RBBP9 inh: inhibitors of human serine hydrolase RBBP9 | O75884 | recombinant RBBP9, FP-Rh probe fluorescence polarization | inhibition, % at 7.94 µM | actives 0.2% (n = 220,000) | AID 1515;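 active means inhibition above the campaign mean of all tested compounds plus 3 SD, cut at about 14% in these data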
#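 Assay system: recombinant human RBBP9; Reagent: Serine-hydrolase probe FP-Rh, 375 nM pre-mixing; Doses: 7.94 µM single dose, 0.794% DMSO; Incubation: 30 min then 45 min, 25 °C; Detection: fluorescence polarization (mP), excitation 525 nm, emission 598 nm; Evaluation: percent inhibition from mP, scaled between DMSO and no-protein wells.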
# Arbovirus inh: arbovirus infection inhibition; arbovirus infection cell-based antiviral screen; inhibition, % at 10 µM; actives 0.37% (n = 200,000); AID 1251; in the data active means inhibition above about 30%
# Wee1 stabilizer: blocks degradation of human Wee1 kinase; P30291; HeLa Luc-Wee1K328M stability, luciferase luminescence; 100% = proteasome inhibitor MG132 effect; reporter increase, % at 5 µM; actives 1.2% (n = 220,000);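 active means activation above the mean of all tested compounds plus 3 SD, set per screening run, cut at about 8.8% in these data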;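 further: cells exposed to compound for 20 h before luminescence read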
# Target sequence (P30291 whole entry K328M): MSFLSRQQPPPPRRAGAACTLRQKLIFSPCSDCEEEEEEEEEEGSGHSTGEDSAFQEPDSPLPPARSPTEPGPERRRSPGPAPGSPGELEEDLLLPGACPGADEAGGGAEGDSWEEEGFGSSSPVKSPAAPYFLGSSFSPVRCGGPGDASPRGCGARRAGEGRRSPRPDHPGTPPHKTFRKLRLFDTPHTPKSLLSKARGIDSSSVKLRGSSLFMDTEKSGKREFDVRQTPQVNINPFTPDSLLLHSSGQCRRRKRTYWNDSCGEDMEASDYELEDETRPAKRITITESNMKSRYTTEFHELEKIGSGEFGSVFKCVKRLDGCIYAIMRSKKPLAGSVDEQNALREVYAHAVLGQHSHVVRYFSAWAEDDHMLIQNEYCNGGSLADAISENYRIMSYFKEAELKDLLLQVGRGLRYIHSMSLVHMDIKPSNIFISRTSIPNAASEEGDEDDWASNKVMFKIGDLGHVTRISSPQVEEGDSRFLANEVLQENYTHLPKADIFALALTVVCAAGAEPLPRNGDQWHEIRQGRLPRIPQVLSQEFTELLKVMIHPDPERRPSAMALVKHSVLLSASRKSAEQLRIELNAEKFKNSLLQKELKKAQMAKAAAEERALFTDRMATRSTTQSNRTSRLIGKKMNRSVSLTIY
# PKD1 kinase inh: PKD1 (human) kinase inhibition | actives 0.056% (n = 200,000) | PKD1 kinase fluorescence polarization assay | AID 797 | inhibition, % (test concentration not listed); in the data active means inhibition above about 50%
# p97 ATPase inh: human p97 ATPase inhibition; P55072; recombinant p97 ATPase, Kinase-Glo ATP luminescence, 3 h; inhibition, % at 8 µM; actives 0.42% (n = 220,000); AID 1481; in the data active means inhibition above about 15%
# Wee1 degr conf: confirmation of human Wee1 degradation inhibitors | shares compounds with Wee1 stabilizer | HeLa Luc-Wee1K328M degradation, luminescence; vehicle 0%, proteasome-blocked wells 100% | activation, % at 5 µM | actives 4% (n = 1,100) | AID 1410; in the data active means activation above about 8.9%
# Hits are given with their value; 0 = inactive; - = not tested or not shown. The list is not random: actives were taken first. Their share in the collection is about 2.2%.
SMILES,Redox H2O2 prof,RBBP9 inh,Arbovirus inh,Wee1 stabilizer,PKD1 kinase inh,p97 ATPase inh,Wee1 degr conf
COc1ccc(C(C)C)cc1S(=O)(=O)n1ccnc1C,0,0,0,12.8,0,0,0
O=C(NN=C1CCCCC1)c1ccccc1OCc1ccc(F)cc1,0,0,0,0,0,0,-
O=C(Nc1ccc(O)cc1)c1c(O)c2c([nH]c1=O)CCCC2,0,0,0,13.8,0,0,0
Cc1ccc(/C(C#N)=C\c2ccc(N3CCOCC3)o2)cc1,0,0,0,0,0,0,-
S=C1NCN(C2CCCCC2)CN1c1ccccc1,-,0,-,0,-,0,-
C/C=C/C=C/C(=O)Nc1nccs1,0,0,0,11.4,0,0,0
O=C(CN(Cc1ccccc1)C(=O)CCC(=O)Nc1ccccn1)NCc1ccco1,0,0,0,11.9,0,0,0
CCc1ccc(NC(=O)CC2C(=O)N(c3ccc(C)cc3)C(=O)N2C2CC2)cc1 (stereo unspecified),0,0,0,0,0,0,-
Cc1ccc2c(n1)CC(C)(C)CC2=O,0,0,0,0,0,0,-
COC(=O)c1ccccc1NC(=O)C1COc2ccccc2O1 (stereo unspecified),0,0,0,0,0,0,-
CCN(CC)c1ccc(C(=O)Nc2cccc(F)c2)cc1,0,0,0,13.9,0,0,0
COc1ccc(OCCC(=O)N2CCOCC2)cc1,0,0,0,12,0,0,0
CCOC(=O)c1cc(CC)sc1NC(=O)c1cc(OC)c(OC)c(OC)c1,0,0,0,0,0,0,-
O=C(Nc1cc(S(=O)(=O)N2CCCCC2)ccc1N1CCCCC1)C1CC1,-,0,-,0,-,0,-
CC(=O)N/C(=C/c1ccc2c(c1)OCO2)C(=O)NCC(=O)O,0,0,0,0,0,0,-
CCOc1ccc(Cn2ccnc2)cc1[N+](=O)[O-],0,0,0,16.0,0,0,0
C#CCOCCOCCOCCNc1nc(N2CCN(C(=O)[C@H]([C@@H](C)CC)n3cc([C@@H](N)CC(C)C)nn3)CC2)nc(N2CCN(C(=O)[C@H](CCCCN)n3cc([C@@H](N)C(C)CC)nn3)CC2)n1 (stereo partly specified),0,0,0,14.6,0,0,0
Cc1cc(Cl)ccc1NC(=S)Nc1ccccn1,0,0,0,15.2,0,0,11.9
Cc1ccc(OCC(=O)N/N=C2/SCC(=O)N2Cc2ccco2)cc1,0,0,0,12,0,0,0
Cc1nn(C)c(C)c1NS(=O)(=O)c1ccc(N2CCCC2=O)cc1,0,0,0,0,0,0,-
Cc1nc(NNC(=O)c2ccc(Cl)cc2Cl)cc(-c2ccccc2)n1,0,0,0,11.0,0,0,0
Cc1ccc(-n2ncc(C#N)c2N)cc1,-,0,-,11.2,-,0,0
O=Cc1ccc(N2CCCC2)c([N+](=O)[O-])c1,0,0,0,0,0,0,-
O=S(=O)(c1cccc2nsnc12)N1CCN(C/C=C/c2ccccc2)CC1,0,0,0,11,0,0,0
C/C(=N\NC(=O)c1ccccc1O)c1ccc(Br)s1,0,0,0,0,0,0,-
SMILES,Redox H2O2 prof,RBBP9 inh,Arbovirus inh,Wee1 stabilizer,PKD1 kinase inh,p97 ATPase inh,Wee1 degr conf
CC(C)N1CCN(Cc2ccc(-c3ccccc3Cl)o2)CC1CCO (stereo unspecified),0,0,0,0,0,0,-
COc1ccc(OCc2nc(N)nc(Nc3ccccc3OC)n2)cc1,0,0,0,18,0,0,0
COc1cc(/C=N/NC(=O)c2ccc(CSc3nncn3C)cc2)cc(OC)c1O,0,0,0,11,0,0,0
CCOc1ccc(C(=O)CCN2CCCCC2)cc1,0,0,0,0,0,0,-
Cc1cc(C)n(C(=O)c2ccc(C)c(S(=O)(=O)N3CCCCC3)c2)n1,0,0,0,24,0,0,0
CCCCCC/C(C)=C1/SC(=S)NC1=O,0,0,0,0,0,0,-
Cc1ccc(NC(=O)c2cccc(F)c2)cc1S(=O)(=O)N1CCCCCC1,0,0,0,14,0,0,0
COc1cc(/C=N/NC(=O)c2cc(-c3cccs3)nc3ccccc23)ccc1O,-,0,-,11.9,-,0,0
COc1ccc2c(CC(=O)Nc3ccc(OC)c(NS(=O)(=O)c4ccc(F)cc4)c3)coc2c1,0,0,0,0,0,0,-
CCc1c(C)nc2cc(-c3ccc(OC)c(OC)c3)nn2c1NCC1CC1,0,0,0,0,0,0,-
COc1cccc(C(=O)Nc2ccc(-c3nc4ccccc4o3)c(O)c2)c1,0,0,0,12,0,0,0
O=C1N=c2ccccc2=C1c1sc(NS(=O)(=O)c2ccccc2)nc1O,0,0,0,0,0,0,-
COCCNC(=O)CN(CC1CCCO1)C(=O)CCC(=O)Nc1ccccn1 (stereo unspecified),0,0,0,11.0,0,0,0
COc1ccc(C(=O)NCCCn2ccnc2)cc1[N+](=O)[O-],-,0,-,18.3,-,0,0
O=C(N/N=C/C=C\c1ccccc1)c1cnccn1,0,0,0,0,0,0,-
COc1cccc(-c2cc(C(=O)NC3CCCC3)no2)c1,0,0,0,15,0,0,0
Cc1nc([N+](=O)[O-])cn1Cc1cccc([N+](=O)[O-])c1,0,0,0,0,0,0,-
C/C(=C\c1ccccc1)C(=O)Nc1nccs1,0,0,0,0,0,0,-
O=C(Nc1nc(-c2cccs2)cs1)c1cccc(S(=O)(=O)N2CCCCC2)c1,0,0,0,0,0,0,-
c1ccc(C2Nc3ccccc3-c3nc4ccccc4n32)cc1 (stereo unspecified),0,0,0,15.1,0,0,0
Cc1nc(N)sc1C(=O)N1N=N1,-,0,-,0,-,0,-
O=C(NCCSc1ccc(Cl)cc1)c1ccc(CN2CCOCC2)cc1,0,0,0,0,0,0,-
C/C=C/c1cc(CN2CCN(c3ccccc3)CC2)c(O)c(OC)c1,0,0,0,11.0,0,0,0
CCCCN1C(=O)NC(NC(=O)c2ccco2)(C(F)(F)F)C1=O (stereo unspecified),0,0,0,17.3,0,0,0
COc1ccc(C2c3ccc(O)cc3Oc3ncn4nc(-c5ccccn5)nc4c32)cc1 (stereo unspecified),-,0,-,11,-,0,0
O=[N+]([O-])c1ccc(N2CCN(S(=O)(=O)c3ccc4ccccc4c3)CC2)cc1NCC1CCCO1 (stereo unspecified),0,0,0,0,0,0,-
CN(CC(=O)NCc1ccco1)S(=O)(=O)c1ccc2c(c1)c(=O)n(C)c(=O)n2C,-,0,-,0,-,0,-
COc1ccc(C2c3ccc(O)cc3Oc3ncn(Cc4ccccc4)c(=N)c32)cc1OC (stereo unspecified),-,0,-,19,-,0,0
